Reference: ChEMBL document CHEMBL1145431, “Improved anti-osteoporosis potency and reduced endometrial membrane hyperplasia during hormone replacement therapy with estrogen-RGD peptide conjugates” (2007)
Where a SMILES comes first, the peptide text is derived from it. The star is where a group is joined. Succinyl(O17-estradiol) = C[C@]12CC[C@@H]3c4ccc(O)cc4CC[C@H]3[C@@H]1CC[C@@H]2OC(=O)CCC(=O)*

Experiments:
Mus musculus [1] = experiment: Effect on mineral content in ovariectomized mouse at 0.1103 mmol/kg, ip once daily for 4 weeks; type: functional
Method in brief: (§1)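 Female Kuiming mice (7 weeks, 30.7 ± 3.1 g) ovariectomized, sham group abdominorotomy. From day 5, i.p. once daily for 4 weeks at 110.3 × 10-3 mmol/kg in 0.5% CMC. Left femur cleaned, length measured, defatted in chloroform-methanol (2:1, 2 × 3 h), dried 120 °C 6 h for dry weight, ashed 800 °C 8 h. Mineral content = ash/dry weight. Ash dissolved in 6 N HCl and diluted. Ca by o-methylphenolphthalein complexone, P by molybdenum blue. Lungs and livers weighed directly.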

Mus musculus [2] = experiment: Effect on calcium level in ovariectomized mouse at 0.1103 mmol/kg, ip once daily for 4 weeks; type: functional; method in brief: as §1
Mus musculus [3] = experiment: Effect on lung weight in ovariectomized mouse at 0.1103 mmol/kg, ip once daily for 4 weeks; type: functional; method in brief: as §1
Mus musculus [4] = experiment: Effect on serum calcium level in mouse at 0.1103 mmol/kg, po; type: functional
Method in brief: (§2)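 Oral OVX Kuiming mouse model, dosed daily for 4 weeks at 110.3 × 10-3 mmol/kg in 0.5% CMC. Retro-orbital blood stood 30 min at room temperature and was spun at 3000 g for 20 min. Serum kept at -20 °C. Calcium read by o-methylphenolphthalein complexone, phosphorus by molybdenum blue, ALP by activity on disodium phenylphosphate substrate.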

Mus musculus [5] = experiment: Effect on femur ash weight in ovariectomized mouse at 0.1103 mmol/kg, ip once daily for 4 weeks; type: functional; method in brief: as §1
Mus musculus [6] = experiment: Effect on serum calcium level in ovariectomized mouse at 0.1103 mmol/kg, ip once daily for 4 weeks; type: functional
Method in brief: (§3)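 OVX Kuiming mice dosed i.p. daily for 4 weeks in 0.5% CMC. Blood taken retro-orbitally on the day after the last dose, stood 30 min, spun at 3000 g for 20 min, serum stored at -20 °C. Calcium by o-methylphenolphthalein complexone, phosphorus by molybdenum blue, ALP by activity with disodium phenylphosphate substrate.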

Mus musculus [7] = experiment: Effect on femur ash weight in mouse at 0.1103 mmol/kg, po; type: functional
Method in brief: (§4)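 Female Kuiming mice (7 weeks old, 30.7 ± 3.1 g) under abdominal OVX, sham group abdominorotomy only. From day 5 after surgery, dosed orally once daily for 4 weeks at 110.3 × 10-3 mmol/kg in 0.5% CMC (0.2 mL), vehicle group CMC alone. Blood drawn retro-orbitally, then left femur and organs removed under pentobarbital (40.0 mg/kg, i.p.).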

Mus musculus [8] = experiment: Effect on serum phosphorus level in ovariectomized mouse at 0.1103 mmol/kg, ip once daily for 4 weeks; type: functional; method in brief: as §3
Mus musculus [9] = experiment: Effect on mineral content in mouse at 0.1103 mmol/kg, po; type: functional; method in brief: as §4
Mus musculus [10] = experiment: Effect on femur length in ovariectomized mouse at 0.1103 mmol/kg, ip once daily for 4 weeks; type: functional; method in brief: as §1
Mus musculus [11] = experiment: Effect on spleen weight in mouse at 0.1103 mmol/kg, po; type: functional; method in brief: as §4
Mus musculus [12] = experiment: Increase in body weight in ovariectomized mouse at 0.1103 mmol/kg, ip once daily for 4 weeks; type: functional
Method in brief: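 Female Kuiming mice (30.7 ± 3.1 g) underwent abdominal OVX; the sham group had abdominorotomy only. From day 5 after surgery, i.p. dosing once daily for 4 weeks at 110.3 × 10-3 mmol/kg in aqueous 0.5% CMC. Body weight was recorded on the day of the last administration.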

Mus musculus [13] = experiment: Effect on phosphorus level in mouse at 0.110 mmol/kg, po; type: functional; method in brief: as §4
Mus musculus [14] = experiment: Effect on spleen weight in ovariectomized mouse at 0.1103 mmol/kg, ip once daily for 4 weeks; type: functional
Method in brief: (§5)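 Female Kuiming mice (7 weeks old, 30.7 ± 3.1 g), abdominal OVX under pentobarbital (40.0 mg/kg i.p.). From day 5 after surgery, i.p. injection once daily for 4 weeks, compound in aqueous 0.5% CMC prepared just before use. The day after the last dose, mice were anesthetized and killed, and lungs, livers, spleens and uteri were removed and weighed directly. n = 12, ANOVA, p < 0.05.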

Mus musculus [15] = experiment: Effect on calcium level in mouse at 0.1103 mmol/kg, po; type: functional; method in brief: as §4
Mus musculus [16] = experiment: Effect on serum ALP level in mouse at 0.1103 mmol/kg, po; type: functional; method in brief: as §2
Mus musculus [17] = experiment: Effect on phosphorus level in ovariectomized mouse at 0.1103 mmol/kg, ip once daily for 4 weeks; type: functional; method in brief: as §1
Mus musculus [18] = experiment: Effect on dry weight of femurs in ovariectomized mouse at 0.1103 mmol/kg, ip once daily for 4 weeks; type: functional, Femur; method in brief: as §1
Mus musculus [19] = experiment: Effect on serum ALP lavel in ovariectomized mouse at 0.1103 mmol/kg, ip once daily for 4 weeks; type: functional; method in brief: as §3
Mus musculus [20] = experiment: Effect on uterus weight in ovariectomized mouse at 0.1103 mmol/kg, ip once daily for 4 weeks; type: functional; method in brief: as §5
Mus musculus [21] = experiment: Effect on uterus weight in mouse at 0.1103 mmol/kg, po; type: functional
Mus musculus [22] = experiment: Effect on lenght of femur in mouse at 0.110 mmol/kg, po; type: functional; method in brief: as §4
Mus musculus [23] = experiment: Effect on lung weight in mouse at 0.1103 mmol/kg, po; type: functional; method in brief: as §4
Mus musculus [24] = experiment: Effect on liver weight in ovariectomized mouse at 0.110 mmol/kg, ip once daily for 4 weeks; type: functional; method in brief: as §1
Mus musculus [25] = experiment: Effect on serum phosphorous Concentration in mouse at 0.110 mmol/kg, po; type: functional; method in brief: as §2
Mus musculus [26] = experiment: Effect on liver weight in mouse at 0.1103 mmol/kg, po; type: functional; method in brief: as §4
Mus musculus [27] = experiment: Effect on dry weight of femurs in mouse at 0.1103 mmol/kg, po; type: functional, Femur; method in brief: as §4

| Compound | Ratio (Mus musculus [1]) | Activity (Mus musculus [2]) | Activity (Mus musculus [3]) | Activity (Mus musculus [4]) | Activity (Mus musculus [5]) | Activity (Mus musculus [6]) | Activity (Mus musculus [7]) | Activity (Mus musculus [8]) | Ratio (Mus musculus [9]) | Activity (Mus musculus [10]) | Activity (Mus musculus [11]) | Activity (Mus musculus [12]) | Activity (Mus musculus [13]) | Activity (Mus musculus [14]) | Activity (Mus musculus [15]) | Activity (Mus musculus [16]) | Activity (Mus musculus [17]) | Activity (Mus musculus [18]) | Activity (Mus musculus [19]) | Activity (Mus musculus [20]) | also measured |
| --- | --- | --- | --- | --- | --- | --- | --- | --- | --- | --- | --- | --- | --- | --- | --- | --- | --- | --- | --- | --- | --- |
| C[C@]12CC[C@@H]3c4ccc(O)cc4CC[C@H]3[C@@H]1CC[C@@H]2OC(=O)CCC(=O)N[C@@H](CCCNC(=N)N)C(=O)NCC(=O)N[C@@H](CC(=O)O)C(=O)N[C@@H](CO)C(=O)O ({Succinyl(O17-estradiol)}-RGDS-OH) | 0.52 | 51.312% | 151 mg | 2.04 mmol/L | 34.4 mg | 2.002 mmol/L | 29.3 mg | 1.602 mmol/L | 51.5% | 1.634 cm | 135 mg | 35.4 g | 24.885% | 130 mg | 51.201% | 35.4 U/L | 24.92% | 66.4 mg | 32.771 U/L | 55.5 mg | Activity (Mus musculus [21]): 36.7 mg; Activity (Mus musculus [22]): 1.654 cm; Activity (Mus musculus [23]): 161 mg; Activity (Mus musculus [24]): 1.371 g; Activity (Mus musculus [25]): 1.6 mmol/L; Activity (Mus musculus [26]): 1.331 g; Activity (Mus musculus [27]): 68.8 mg |
| CC(C)[C@H](NC(=O)[C@H](CC(=O)O)NC(=O)CNC(=O)[C@H](CCCNC(=N)N)NC(=O)CCC(=O)O[C@H]1CC[C@H]2[C@@H]3CCc4cc(O)ccc4[C@H]3CC[C@]12C)C(=O)O ({Succinyl(O17-estradiol)}-RGDV-OH) | 0.625 | 53.078% | 167 mg | 2.03 mmol/L | 35.8 mg | 2.005 mmol/L | 33 mg | 1.605 mmol/L | 52.5% | 1.655 cm | 133 mg | 34.5 g | 24.879% | 143 mg | 52.003% | 33.411 U/L | 24.867% | 62.6 mg | 31.057 U/L | 69.4 mg | Activity (Mus musculus [21]): 50.7 mg; Activity (Mus musculus [22]): 1.645 cm; Activity (Mus musculus [23]): 167 mg; Activity (Mus musculus [24]): 1.353 g; Activity (Mus musculus [25]): 1.61 mmol/L; Activity (Mus musculus [26]): 1.34 g; Activity (Mus musculus [27]): 68.2 mg |
